Test results reported in ChEMBL document CHEMBL4339192, “De Novo Designed Amphipathic α-Helical Antimicrobial Peptides Incorporating Dab and Dap Residues on the Polar Face To Treat the Gram-Negative Pathogen, Acinetobacter baumannii” (J Med Chem, 2019).
≈ marks a conversion by molar mass, not a printed value. Where a SMILES comes first, the peptide text is derived from it. [ ]: non-standard residue; d: D form. Dab = NCC[C@H](N)C(=O)O

Columns and labels:
Acinetobacter baumannii [1] = test: Antibacterial activity against Acinetobacter baumannii isolate 1002956 measured after 24 hrs by microtiter dilution method; format: functional; conditions: isolate 1002956, 24 h
Method in brief: (§1)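 Broth microdilution in Mueller-Hinton (MH) medium. […] Plates were incubated 24 h at 37 °C. MIC was the lowest peptide concentration that inhibited growth, based on three sets of replicates.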

Acinetobacter baumannii [2] = test: Antibacterial activity against Acinetobacter baumannii isolate 1010282 measured after 24 hrs by microtiter dilution method; format: functional; conditions: isolate 1010282, 24 h; method in brief: as §1
Acinetobacter baumannii [3] = test: Antibacterial activity against Acinetobacter baumannii 649 measured after 24 hrs in presence of 25% human serum by microtiter dilution method; format: functional; conditions: Acinetobacter baumannii, 649, 24 h
Method in brief: (§2)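 Blood strain 649 was tested by MH broth microdilution with and without 25% (v/v) human serum added to the medium. The test used a final inoculum of 5 × 10^5 cfu/mL and incubation at 37 °C. The ratio is the MIC in serum over the MIC in MH alone.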

[4] = Therapeutic index, ratio of HC50 for human RBC to MIC for polymyxin B/colistin-resistant Acinetobacter baumannii M89949; format: toxicity; conditions: human red blood cells, read-out: TI
Method in brief: (§3)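 T.I. = HC50/MIC. For HC50, peptide (quantified by amino acid analysis) was two-fold serially diluted over 12 concentrations up to 1000 μg/mL. It was incubated with 1% fresh human erythrocytes in PBS, pH 7.4, for 18 h at 37 °C. After 800g centrifugation, hemoglobin was read at 570 nm against water (100%) and no-peptide (0%) controls. HC50 came from a lysis-versus-concentration plot, average of 3 replicates.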

[5] = Therapeutic index, ratio of HC50 for human RBC to MIC for polymyxin B/colistin-resistant Acinetobacter baumannii M89963; format: toxicity; conditions: human red blood cells, read-out: TI; method in brief: as §3
Acinetobacter baumannii [6] = test: Antibacterial activity against Acinetobacter baumannii isolate 963618 measured after 24 hrs by microtiter dilution method; format: functional; conditions: isolate 963618, 24 h; method in brief: as §1
[7] = Therapeutic index, ratio of HC50 for human RBC to MIC for polymyxin B/colistin-resistant Acinetobacter baumannii M89953; format: toxicity; conditions: human red blood cells, read-out: TI; method in brief: as §3
Acinetobacter baumannii [8] = test: Antibacterial activity against Acinetobacter baumannii isolate 9383370 measured after 24 hrs by microtiter dilution method; format: functional; conditions: isolate 9383370, 24 h; method in brief: as §1
Acinetobacter baumannii [9] = test: Antibacterial activity against polymyxin B/colistin-resistant Acinetobacter baumannii M89953 measured after 24 hrs by microtiter dilution method; format: functional; conditions: M89953, 24 h; method in brief: as §1
Acinetobacter baumannii [10] = test: Antibacterial activity against polymyxin B/colistin-resistant Acinetobacter baumannii M89949 measured after 24 hrs by microtiter dilution method; format: functional; conditions: M89949, 24 h; method in brief: as §1
Acinetobacter baumannii [11] = test: Antibacterial activity against Acinetobacter baumannii isolate 961997 measured after 24 hrs by microtiter dilution method; format: functional; conditions: isolate 961997, 24 h; method in brief: as §1
Acinetobacter baumannii [12] = test: Antibacterial activity against Acinetobacter baumannii isolate 1017395 measured after 24 hrs by microtiter dilution method; format: functional; conditions: isolate 1017395, 24 h; method in brief: as §1
Acinetobacter baumannii [13] = test: Antibacterial activity against Acinetobacter baumannii isolate 1007660 measured after 24 hrs by microtiter dilution method; format: functional; conditions: isolate 1007660, 24 h; method in brief: as §1
Acinetobacter baumannii [14] = test: Antibacterial activity against polymyxin B/colistin-resistant Acinetobacter baumannii M89952 measured after 24 hrs by microtiter dilution method; format: functional; conditions: M89952, 24 h; method in brief: as §1
Acinetobacter baumannii [15] = test: Antibacterial activity against Acinetobacter baumannii isolate 1018887 measured after 24 hrs by microtiter dilution method; format: functional; conditions: isolate 1018887, 24 h; method in brief: as §1
Acinetobacter baumannii [16] = test: Antibacterial activity against Acinetobacter baumannii isolate 952654 measured after 24 hrs by microtiter dilution method; format: functional; conditions: isolate 952654, 24 h; method in brief: as §1
[17] = Therapeutic index, ratio of HC50 for human RBC to MIC for polymyxin B/colistin-resistant Acinetobacter baumannii M89955; format: toxicity; conditions: human red blood cells, read-out: TI; method in brief: as §3
[18] = Therapeutic index, ratio of HC50 for human RBC to MIC for polymyxin B/colistin-resistant Acinetobacter baumannii M89952; format: toxicity; conditions: human red blood cells, read-out: TI; method in brief: as §3
Acinetobacter baumannii [19] = test: Antibacterial activity against Acinetobacter baumannii isolate 964304 measured after 24 hrs by microtiter dilution method; format: functional; conditions: isolate 964304, 24 h; method in brief: as §1
Acinetobacter baumannii [20] = test: Antibacterial activity against Acinetobacter baumannii isolate 968886 measured after 24 hrs by microtiter dilution method; format: functional; conditions: isolate 968886, 24 h; method in brief: as §1
Acinetobacter baumannii [21] = test: Antibacterial activity against Acinetobacter baumannii isolate 1035166 measured after 24 hrs by microtiter dilution method; format: functional; conditions: isolate 1035166, 24 h; method in brief: as §1
Acinetobacter baumannii [22] = test: Antibacterial activity against polymyxin B/colistin-resistant Acinetobacter baumannii M89941 measured after 24 hrs by microtiter dilution method; format: functional; conditions: M89941, 24 h; method in brief: as §1
Acinetobacter baumannii [23] = test: Antibacterial activity against Acinetobacter baumannii isolate 1035794 measured after 24 hrs by microtiter dilution method; format: functional; conditions: isolate 1035794, 24 h; method in brief: as §1
[24] = Therapeutic index, ratio of HC50 for human RBC to MIC for polymyxin B/colistin-resistant Acinetobacter baumannii M89941; format: toxicity; conditions: human red blood cells, read-out: TI; method in brief: as §3
Acinetobacter baumannii [25] = test: Antibacterial activity against polymyxin B/colistin-resistant Acinetobacter baumannii M89963 measured after 24 hrs by microtiter dilution method; format: functional; conditions: M89963, 24 h; method in brief: as §1
Acinetobacter baumannii [26] = test: Antibacterial activity against polymyxin B/colistin-resistant Acinetobacter baumannii M89955 measured after 24 hrs by microtiter dilution method; format: functional; conditions: M89955, 24 h; method in brief: as §1
Acinetobacter baumannii [27] = test: Antibacterial activity against Acinetobacter baumannii isolate 977751 measured after 24 hrs by microtiter dilution method; format: functional; conditions: isolate 977751, 24 h; method in brief: as §1
Acinetobacter baumannii [28] = test: Antibacterial activity against Acinetobacter baumannii isolate 981650 measured after 24 hrs by microtiter dilution method; format: functional; conditions: isolate 981650, 24 h; method in brief: as §1
[29] = Hemolytic activity against human RBC measured after 18 hrs by spectrophotometric method; format: ADME, cell-based, Erythrocyte; conditions: human red blood cells (erythrocytes)
Method in brief: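 Peptide (amount by amino acid analysis), two-fold serial dilutions at 12 concentrations up to 1000 μg/mL, with 1% human erythrocytes in PBS pH 7.4, 37 °C, 18 h. Unlysed cells removed by centrifugation (800g); hemoglobin read at 570 nm. Water-lysed cells = 100%, no-peptide cells = 0%. HC50 from plot of % lysis vs concentration (μM), average of 3 replicates.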

Acinetobacter baumannii [30] = test: Antibacterial activity against Acinetobacter baumannii isolate 965463 measured after 24 hrs by microtiter dilution method; format: functional; conditions: isolate 965463, 24 h; method in brief: as §1
Acinetobacter baumannii [31] = test: Ratio of MIC for Acinetobacter baumannii 649 measured in presence of 25% human serum to MIC for Acinetobacter baumannii 649 in absence of 25% human serum; format: functional; method in brief: as §2
Acinetobacter baumannii [32] = test: Antibacterial activity against Acinetobacter baumannii 649 measured after 24 hrs by microtiter dilution method; format: functional; conditions: Acinetobacter baumannii, 649, 24 h; method in brief: as §1
Acinetobacter baumannii [33] = test: Antibacterial activity against polymyxin B/colistin-resistant Acinetobacter baumannii M89951 measured after 24 hrs by microtiter dilution method; format: functional; conditions: M89951, 24 h; method in brief: as §1
Acinetobacter baumannii [34] = test: Antibacterial activity against Acinetobacter baumannii isolate 1021371 measured after 24 hrs by microtiter dilution method; format: functional; conditions: isolate 1021371, 24 h; method in brief: as §1
Acinetobacter baumannii [35] = test: Antibacterial activity against Acinetobacter baumannii isolate 963659 measured after 24 hrs by microtiter dilution method; format: functional; conditions: isolate 963659, 24 h; method in brief: as §1
Acinetobacter baumannii [36] = test: Antibacterial activity against Acinetobacter baumannii isolate 1010245 measured after 24 hrs by microtiter dilution method; format: functional; conditions: isolate 1010245, 24 h; method in brief: as §1
Acinetobacter baumannii [37] = test: Antibacterial activity against Acinetobacter baumannii isolate 1001611 measured after 24 hrs by microtiter dilution method; format: functional; conditions: isolate 1001611, 24 h; method in brief: as §1
[38] = Therapeutic index, ratio of HC50 for human RBC to MIC for polymyxin B/colistin-resistant Acinetobacter baumannii M89951; format: toxicity; conditions: human red blood cells, read-out: TI; method in brief: as §3

CC(=O)N[C@H](CCCCN)C(=O)N[C@H](CC(C)C)C(=O)N[C@@H](CCN)C(=O)N[C@H](CO)C(=O)N[C@H](CC(C)C)C(=O)N[C@H](CC(C)C)C(=O)N[C@@H](CCN)C(=O)N[C@@H](C(=O)N[C@H](CC(C)C)C(=O)N[C@H](CO)C(=O)N[C@@H](CCN)C(=O)N[C@H](C)C(=O)N[C@H](C)C(=O)N[C@H](C)C(=O)N[C@H](C)C(=O)N[C@H](C)C(=O)N[C@H](CC(C)C)C(=O)N[C@@H](CCN)C(=O)N[C@@H](C(=O)N[C@H](CC(C)C)C(=O)N[C@H](CC(C)C)C(=O)N[C@@H](CCN)C(=O)N[C@H](C)C(=O)N[C@H](CC(C)C)C(=O)N[C@H](CO)C(=O)N[C@@H](CCN)C(N)=O)[C@H](C)O)[C@H](C)O (Ac-[dK][dL][Dab][dS][dL][dL][Dab][dT][dL][dS][Dab][dA][dA][dA][dA][dA][dL][Dab][dT][dL][dL][Dab][dA][dL][dS][Dab]-NH2) gave an MIC (Acinetobacter baumannii [1]) of 0.8 µM (≈ 2.07 µg/mL), an MIC (Acinetobacter baumannii [2]) of 0.8 µM (≈ 2.07 µg/mL) and an MIC (Acinetobacter baumannii [3]) of 3 µM. For the same compound, the selectivity ratio [4] was 8.6, the selectivity ratio [5] was 8.6 and the MIC (Acinetobacter baumannii [6]) was 0.8 µM (≈ 2.07 µg/mL). It also gave a selectivity ratio [7] of 8.6, an MIC (Acinetobacter baumannii [8]) of 1.5 µM (≈ 3.87 µg/mL) and an MIC (Acinetobacter baumannii [9]) of 0.8 µM (≈ 2.07 µg/mL). It also gave an MIC (Acinetobacter baumannii [10]) of 0.8 µM (≈ 2.07 µg/mL), an MIC (Acinetobacter baumannii [11]) of 0.8 µM (≈ 2.07 µg/mL) and an MIC (Acinetobacter baumannii [12]) of 0.8 µM (≈ 2.07 µg/mL). It also gave an MIC (Acinetobacter baumannii [13]) of 0.8 µM (≈ 2.07 µg/mL), an MIC (Acinetobacter baumannii [14]) of 0.8 µM (≈ 2.07 µg/mL) and an MIC (Acinetobacter baumannii [15]) of 0.5 µM (≈ 1.29 µg/mL). It also gave an MIC (Acinetobacter baumannii [16]) of 0.8 µM (≈ 2.07 µg/mL), a selectivity ratio [17] of 8.6 and a selectivity ratio [18] of 8.6. The MIC (Acinetobacter baumannii [19]) was 1.5 µM (≈ 3.87 µg/mL), the MIC (Acinetobacter baumannii [20]) was 0.8 µM (≈ 2.07 µg/mL) and the MIC (Acinetobacter baumannii [21]) was 0.8 µM (≈ 2.07 µg/mL). For the same compound, the MIC (Acinetobacter baumannii [22]) was 1.5 µM (≈ 3.87 µg/mL), the MIC (Acinetobacter baumannii [23]) was 0.8 µM (≈ 2.07 µg/mL) and the selectivity ratio [24] was 8.6. For the same compound, the MIC (Acinetobacter baumannii [25]) was 0.8 µM (≈ 2.07 µg/mL), the MIC (Acinetobacter baumannii [26]) was 0.8 µM (≈ 2.07 µg/mL) and the MIC (Acinetobacter baumannii [27]) was 3.1 µM (≈ 8.01 µg/mL). For the same compound, the MIC (Acinetobacter baumannii [28]) was 0.4 µM (≈ 1.03 µg/mL), the HC50 at 18 h [29] was 7.7 µM and the MIC (Acinetobacter baumannii [30]) was 0.8 µM (≈ 2.07 µg/mL). The Ratio (Acinetobacter baumannii [31]) was 4, the MIC (Acinetobacter baumannii [32]) was 0.8 µM (≈ 2.07 µg/mL) and the MIC (Acinetobacter baumannii [33]) was 0.8 µM (≈ 2.07 µg/mL). It also gave an MIC (Acinetobacter baumannii [34]) of 0.8 µM (≈ 2.07 µg/mL), an MIC (Acinetobacter baumannii [35]) of 0.4 µM (≈ 1.03 µg/mL) and an MIC (Acinetobacter baumannii [36]) of 0.8 µM (≈ 2.07 µg/mL). For the same compound, the MIC (Acinetobacter baumannii [37]) was 0.8 µM (≈ 2.07 µg/mL) and the selectivity ratio [38] was 8.6.
